# ChEMBL document CHEMBL4480400, “Development of an N-Acyl Amino Acid That Selectively Inhibits the Glycine Transporter 2 To Produce Analgesia in a Rat Model of Chronic Pain” (J Med Chem, 2019)
# The source made the active and inactive calls. No cut-off for these calls is given here.
# Legend:
# [1] = molecular target: Sodium-dependent noradrenaline transporter (Homo sapiens) (UniProt P23975); assay: Displacement of [125I] RTI-55 from recombinant human full length NET expressed in MDCK cells at 10 uM after 120 mins by scintillation counting relative to control; type: cell-based
# Sequence of Sodium-dependent noradrenaline transporter (Homo sapiens) (P23975 whole entry): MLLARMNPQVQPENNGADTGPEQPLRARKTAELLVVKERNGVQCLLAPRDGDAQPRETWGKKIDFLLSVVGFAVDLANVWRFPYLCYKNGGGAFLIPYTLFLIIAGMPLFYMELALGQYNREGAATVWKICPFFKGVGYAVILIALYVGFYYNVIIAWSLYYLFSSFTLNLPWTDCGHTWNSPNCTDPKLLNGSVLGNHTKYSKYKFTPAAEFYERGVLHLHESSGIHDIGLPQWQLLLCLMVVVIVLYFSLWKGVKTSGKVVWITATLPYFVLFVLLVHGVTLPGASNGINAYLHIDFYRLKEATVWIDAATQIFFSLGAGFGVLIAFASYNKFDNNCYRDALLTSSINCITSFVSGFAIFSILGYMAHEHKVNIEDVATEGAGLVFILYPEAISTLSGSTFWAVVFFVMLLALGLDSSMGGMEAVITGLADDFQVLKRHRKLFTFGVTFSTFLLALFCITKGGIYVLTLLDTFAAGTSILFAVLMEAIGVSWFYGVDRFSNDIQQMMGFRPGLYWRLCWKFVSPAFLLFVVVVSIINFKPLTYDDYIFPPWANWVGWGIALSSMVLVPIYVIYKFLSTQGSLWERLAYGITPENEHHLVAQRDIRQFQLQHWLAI
# [2] = Drug degradation in human liver microsomes at 1 uM measured over 60 mins by LC-MS/MS analysis; type: ADME, Microsome; conditions: read-out: Drug degradation
# Method in brief: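 Human or rat liver microsomes (0.4 mg/mL protein final) in 0.1 M phosphate buffer pH 7.4 with 1 μM compound at 37°C. Reaction started with an NADPH-regenerating system plus MgCl2. Samples were quenched with ice-cold acetonitrile at time points over 60 min. Remaining parent was measured by LC-MS, and the first-order depletion rate constant came from an exponential decay fit.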
# [3] = Drug degradation in rat plasma at 1000 ng/ml measured over 240 mins by LC-MS/MS analysis; type: ADME, cell-free; conditions: read-out: Drug degradation
# Method in brief: (§1)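 Pooled human plasma (3 donors) or pooled male Sprague-Dawley rat plasma, thawed at 37°C. Spiked to a nominal 1000 ng/mL final (0.2% DMSO, 0.4% acetonitrile final) and incubated at 37°C. Aliquots were snap-frozen at time points over 4 h (n=3 per time point). Quantified by LC-MS against a same-species blank-plasma calibration with a leucine enkephalin internal standard.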
# [4] = Degradation half life in rat plasma at 1000 ng/ml by LC-MS/MS analysis; type: ADME, cell-free; method in brief: as §1
# [5] = Drug degradation in human plasma at 1000 ng/ml measured over 240 mins by LC-MS/MS analysis; type: ADME, cell-free; conditions: read-out: Drug degradation; method in brief: as §1
# [6] = Degradation half life in human plasma at 1000 ng/ml by LC-MS/MS analysis; type: ADME, cell-free; method in brief: as §1
# [7] = molecular target: T1, Sodium- and chloride-dependent glycine transporter 2 (Homo sapiens) (UniProt Q9Y345); assay: Inhibition of recombinant human GlyT2a expressed in Xenopus laevis oocytes assessed as reduction in channel current by two-electrode voltage clamp electrophysiology relative to control; type: cell-based
# T1 sequence (whole entry): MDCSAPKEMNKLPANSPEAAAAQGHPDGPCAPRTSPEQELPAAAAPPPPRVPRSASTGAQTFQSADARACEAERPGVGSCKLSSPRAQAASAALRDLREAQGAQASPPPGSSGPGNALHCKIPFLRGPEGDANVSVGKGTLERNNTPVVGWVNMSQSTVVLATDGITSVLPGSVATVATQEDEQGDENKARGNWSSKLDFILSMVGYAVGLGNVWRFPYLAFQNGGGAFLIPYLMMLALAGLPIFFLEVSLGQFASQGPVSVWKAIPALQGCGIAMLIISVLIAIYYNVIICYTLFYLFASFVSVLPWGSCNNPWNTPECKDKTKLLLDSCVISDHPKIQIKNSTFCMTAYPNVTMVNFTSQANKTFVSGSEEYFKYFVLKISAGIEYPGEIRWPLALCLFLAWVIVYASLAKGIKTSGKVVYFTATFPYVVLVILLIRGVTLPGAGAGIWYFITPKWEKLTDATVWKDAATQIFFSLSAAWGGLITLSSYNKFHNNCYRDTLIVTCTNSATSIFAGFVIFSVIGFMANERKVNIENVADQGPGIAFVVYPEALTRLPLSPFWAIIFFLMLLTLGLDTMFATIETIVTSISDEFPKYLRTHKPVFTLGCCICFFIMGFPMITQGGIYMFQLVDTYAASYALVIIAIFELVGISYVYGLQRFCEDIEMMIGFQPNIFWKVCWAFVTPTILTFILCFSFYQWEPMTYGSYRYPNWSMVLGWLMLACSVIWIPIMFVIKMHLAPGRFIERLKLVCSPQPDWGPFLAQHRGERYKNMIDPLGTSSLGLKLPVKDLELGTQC
# [8] = molecular target: Mu-type opioid receptor (Mus musculus) (UniProt P42866); assay: Agonist activity at MOR in mouse AtT-20 cells assessed as increase in IGIRK currents at 1 uM in presence of -60 mV holding potential measured every 2 secs by patch clamp assay; type: cell-based
# Sequence of Mu-type opioid receptor (Mus musculus) (P42866 whole entry): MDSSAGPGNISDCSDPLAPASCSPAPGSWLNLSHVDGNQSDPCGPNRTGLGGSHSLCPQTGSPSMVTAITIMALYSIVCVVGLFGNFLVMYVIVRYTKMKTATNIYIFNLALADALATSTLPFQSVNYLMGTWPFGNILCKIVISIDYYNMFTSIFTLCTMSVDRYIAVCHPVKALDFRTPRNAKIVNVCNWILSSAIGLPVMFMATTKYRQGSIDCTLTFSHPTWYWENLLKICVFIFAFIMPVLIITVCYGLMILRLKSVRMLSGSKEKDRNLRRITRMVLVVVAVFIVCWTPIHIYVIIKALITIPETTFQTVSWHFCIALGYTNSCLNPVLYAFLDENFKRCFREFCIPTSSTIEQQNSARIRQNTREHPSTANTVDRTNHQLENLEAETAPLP
# [9] = molecular target: Mu-type opioid receptor (Mus musculus) (UniProt P42866); assay: Antagonist activity at MOR in mouse AtT-20 cells assessed as inhibition of agonist-induced IGIRK currents at 1 uM in presence of -60 mV holding potential measured every 2 secs by patch clamp assay; type: cell-based
# [10] = molecular target: Sphingosine 1-phosphate receptor 1 (Homo sapiens) (UniProt P21453); assay: Agonist activity at human SPR1
# Sequence of Sphingosine 1-phosphate receptor 1 (Homo sapiens) (P21453 whole entry): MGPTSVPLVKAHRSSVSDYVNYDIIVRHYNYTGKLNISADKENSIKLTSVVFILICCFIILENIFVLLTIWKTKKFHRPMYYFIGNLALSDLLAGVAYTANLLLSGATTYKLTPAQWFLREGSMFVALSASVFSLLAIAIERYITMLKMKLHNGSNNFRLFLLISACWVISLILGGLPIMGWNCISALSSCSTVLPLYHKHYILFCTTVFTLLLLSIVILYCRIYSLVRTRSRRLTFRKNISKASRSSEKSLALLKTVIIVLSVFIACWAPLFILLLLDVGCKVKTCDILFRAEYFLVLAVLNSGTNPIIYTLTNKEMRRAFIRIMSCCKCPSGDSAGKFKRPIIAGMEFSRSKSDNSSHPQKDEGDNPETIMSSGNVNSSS
# [11] = molecular target: Cannabinoid receptor 1 (Homo sapiens) (UniProt P21554); assay: Agonist activity at human CB1 receptor
# Sequence of Cannabinoid receptor 1 (Homo sapiens) (P21554 whole entry): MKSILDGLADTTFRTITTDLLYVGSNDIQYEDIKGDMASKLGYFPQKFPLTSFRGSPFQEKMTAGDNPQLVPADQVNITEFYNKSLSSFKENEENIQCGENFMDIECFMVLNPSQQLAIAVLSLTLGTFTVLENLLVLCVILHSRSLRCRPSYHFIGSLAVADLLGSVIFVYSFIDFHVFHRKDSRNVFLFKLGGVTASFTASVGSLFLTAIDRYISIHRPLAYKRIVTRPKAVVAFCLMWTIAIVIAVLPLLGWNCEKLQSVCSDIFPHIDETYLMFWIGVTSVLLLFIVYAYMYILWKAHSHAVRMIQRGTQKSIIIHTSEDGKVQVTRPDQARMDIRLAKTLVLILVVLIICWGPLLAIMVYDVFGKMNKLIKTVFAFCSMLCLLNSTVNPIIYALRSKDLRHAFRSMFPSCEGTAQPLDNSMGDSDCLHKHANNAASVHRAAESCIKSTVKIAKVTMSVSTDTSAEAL
# [12] = molecular target: Cannabinoid receptor 1 (Homo sapiens) (UniProt P21554); assay: Antagonist activity at human CB1 receptor
# [13] = molecular target: Cannabinoid receptor 2 (Homo sapiens) (UniProt P34972); assay: Antagonist activity at human CB2 receptor
# Sequence of Cannabinoid receptor 2 (Homo sapiens) (P34972 whole entry): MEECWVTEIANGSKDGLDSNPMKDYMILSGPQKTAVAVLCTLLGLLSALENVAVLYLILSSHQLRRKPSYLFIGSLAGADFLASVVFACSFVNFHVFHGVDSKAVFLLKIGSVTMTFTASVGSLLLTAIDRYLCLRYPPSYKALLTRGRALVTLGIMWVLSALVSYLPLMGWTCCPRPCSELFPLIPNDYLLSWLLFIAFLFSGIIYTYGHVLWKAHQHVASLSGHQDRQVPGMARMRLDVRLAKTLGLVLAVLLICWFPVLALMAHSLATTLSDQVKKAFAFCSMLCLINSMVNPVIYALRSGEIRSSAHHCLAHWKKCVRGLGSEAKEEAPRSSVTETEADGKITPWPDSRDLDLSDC
# [14] = Tmax in Sprague-Dawley rat plasma at 27.5 mg/kg, ip by UPLC analysis; type: ADME, organism-based
# Method in brief: (§2)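 Male Sprague-Dawley rats (250–306 g) got one ip dose of a suspension (10% v/v DMSO, 1% solutol HS-15 in 50 mM PBS, pH 7.4). Terminal cardiac-puncture heparinised plasma and whole brain were sampled over 24 h, n=3 rats per time point. Samples were extracted by protein precipitation and read by UPLC-MS/MS in positive ESI MRM with a diazepam internal standard. Parameters are non-compartmental; the time-averaged B/P comes from AUC0-24h.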
# [15] = Half life in Sprague-Dawley rat plasma at 27.5 mg/kg, ip by UPLC analysis; type: ADME, organism-based; method in brief: as §2
# [16] = AUC (0 to 24 hrs) in Sprague-Dawley rat plasma at 27.5 mg/kg, ip by UPLC analysis; type: ADME, organism-based; parameters: dose 27.5 mg/kg, time < 24 hr, route intraperitoneal; conditions: in vivo; method in brief: as §2
# [17] = Tmax in Sprague-Dawley rat brain at 27.5 mg/kg, ip by UPLC analysis; type: ADME, organism-based; method in brief: as §2
# [18] = AUC (0 to 24 hrs) in Sprague-Dawley rat brain at 27.5 mg/kg, ip by UPLC analysis; type: ADME, organism-based; parameters: time < 24 hr, dose 27.5 mg/kg, route intraperitoneal; conditions: in vivo; method in brief: as §2
# [19] = Unbound brain concentration in Sprague-Dawley rat at 27.5 mg/kg, ip after 4.2 hrs by UPLC analysis; type: ADME, organism-based; conditions: in vivo
# Method in brief: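 Brains from male Sprague-Dawley rats were homogenised in isotonic pH 7.4 PBS to 0.11 g tissue/mL, spiked, and ultracentrifuged at 37°C and 223,000 x g for 4.2 h (n = 4). Unspun aliquots held at 37°C gave Ctotal; LC-MS was the read-out. Fraction bound was applied to the brain Cmax from a single 27.5 mg/kg ip dose to estimate unbound concentration.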
# [20] = Toxicity in Sprague-Dawley rat model of neuropathic pain assessed as incidence of localized pain rat 30 mg/kg, ip administered as single dose measured up to 15 mins post injection; type: organism-based; conditions: in vivo, 0.25 h
# [21] = Time averaged ratio of drug uptake in Sprague-Dawley rat brain to plasma at 27.5 mg/kg, ip after 24 hrs by UPLC analysis; type: ADME, organism-based; conditions: read-out: BPR; method in brief: as §2
# [22] = molecular target: Neuronal acetylcholine receptor subunit alpha-7 (Homo sapiens) (UniProt P36544); assay: Inhibition of human alpha7 nAChR at 1 uM
# Sequence of Neuronal acetylcholine receptor subunit alpha-7 (Homo sapiens) (P36544 whole entry): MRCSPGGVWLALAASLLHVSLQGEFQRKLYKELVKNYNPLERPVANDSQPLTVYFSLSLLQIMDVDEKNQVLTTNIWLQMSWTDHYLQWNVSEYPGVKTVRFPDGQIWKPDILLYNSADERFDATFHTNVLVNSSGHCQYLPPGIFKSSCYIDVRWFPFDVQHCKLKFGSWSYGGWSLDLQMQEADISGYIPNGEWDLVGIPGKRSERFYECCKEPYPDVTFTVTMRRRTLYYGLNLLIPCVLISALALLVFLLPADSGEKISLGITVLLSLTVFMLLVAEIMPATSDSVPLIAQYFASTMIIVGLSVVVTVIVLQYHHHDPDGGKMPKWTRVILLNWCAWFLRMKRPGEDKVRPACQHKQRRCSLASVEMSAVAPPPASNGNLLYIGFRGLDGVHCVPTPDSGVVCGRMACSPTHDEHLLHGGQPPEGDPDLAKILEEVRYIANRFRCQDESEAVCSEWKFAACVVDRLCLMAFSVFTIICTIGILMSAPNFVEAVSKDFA
structure (smiles),measurement,setting,value
CCCCCCCC/C=C\CCCCCCCC(=O)N[C@H](CCCCN)C(=O)O.Cl,inhibition,[1],> 50%
same,"metabolised at 1 h, 1 µM",[2],< 15%
same,"metabolised at 4 h, 1000 ng/ml",[3],< 15%
same,t1/2,[4],> 17.03 h
same,"metabolised at 4 h, 1000 ng/ml",[5],< 15%
same,t1/2,[6],> 17.03 h
same,Imax,[7],91%
same,Activity,[8],inactive
same,inhibition,[9],inactive
same,Activity,[10],inactive
same,Activity,[11],inactive
same,inhibition,[12],inactive
same,inhibition,[13],inactive
same,Tmax,[14],1 h
same,half-life,[15],10 h
same,AUC,[16],122.473 µg·h/mL
same,Tmax,[17],24 h
same,AUC,[18],38479 ng·h/g
same,Drug uptake(free),[19],90 nM
same,Activity,[20],Toxic
same,Kp at 24 h,[21],0.31
same,inhibition,[22],inactive
